Tests used:
[1] = Volume of distribution at steady state in Beagle dog at 0.3 mg/kg, iv or 3 mg/kg, po and measured up to 24 hrs by LC-MS/MS analysis; format: ADME, organism-based, Canis lupus familiaris; settings: in vivo, read-out: Vdss
How it was run: (§1)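 Each species was dosed IV at 0.3 mg/kg and PO as follows: mouse 10 mg/kg, rat 3, dog 3, monkey 1. Plasma PK parameters derived were CL, Vss, IV half-life and oral bioavailability (F%).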

[2] = Volume of distribution at steady state in Sprague-Dawley rat at 0.3 mg/kg, iv or 3 mg/kg, po and measured up to 24 hrs by LC-MS/MS analysis; format: ADME, organism-based; settings: in vivo, read-out: Vdss; how it was run: as §1
[3] = Oral bioavailability in Sprague-Dawley rat at 3 mg/kg and measured up to 24 hrs by LC-MS/MS analysis; format: ADME, organism-based; settings: in vivo; how it was run: as §1
[4] = Volume of distribution at steady state in cynomolgus monkey at 0.3 mg/kg, iv or 1 mg/kg, po and measured up to 24 hrs by LC-MS/MS analysis; format: ADME, organism-based, Macaca fascicularis; settings: in vivo, read-out: Vdss; how it was run: as §1
[5] = Oral bioavailability in Beagle dog at 3 mg/kg and measured up to 24 hrs by LC-MS/MS analysis; format: ADME, organism-based, Canis lupus familiaris; settings: in vivo; how it was run: as §1
[6] = Volume of distribution at steady state in CD-1 mouse at 0.3 mg/kg, iv or 10 mg/kg, po and measured up to 24 hrs by LC-MS/MS analysis; format: ADME, organism-based; settings: in vivo, read-out: Vdss; how it was run: as §1
[7] = Oral bioavailability in cynomolgus monkey at 1 mg/kg and measured up to 24 hrs by LC-MS/MS analysis; format: ADME, organism-based, Macaca fascicularis; settings: in vivo; how it was run: as §1
[8] = Oral bioavailability in CD-1 mouse at 10 mg/kg and measured up to 24 hrs by LC-MS/MS analysis; format: ADME, organism-based; settings: in vivo; how it was run: as §1

| Vd [1] [L/kg] | Vd [2] [L/kg] | bioavailability [3] [%] | Vd [4] [L/kg] | bioavailability [5] [%] | Vd [6] [L/kg] | bioavailability [7] [%] | bioavailability [8] [%] | Structure (SMILES) |
| --- | --- | --- | --- | --- | --- | --- | --- | --- |
| 3 | 3.4 | 81 | 0.45 | 37 | 1 | 21 | 100 | COc1cc(OCc2ccnc(Nc3cnn(C)c3)n2)cc2sc(N[C@H]3CCCC[C@@H]3O)nc12 |
| 1.3 | 0.75 | 67 | 0.6 | 34 | 1.8 | 72 | > 90 | Nc1nccc(COc2ccc3nc(N[C@@H]4CCCC[C@H]4O)sc3c2)c1Cl |
